Test [1] addresses T1, 11-beta-hydroxysteroid dehydrogenase 1 (Homo sapiens, UniProt P28845). Briefly: Inhibition of human microsomal 11beta-HSD1 overexpressed in HEK293 cells using [3H]-cortisone as substrate assessed as formation of [3H]-cortisol at 10 uM using [3H]cortisone by scintillation proximity assay in presence of NADPH. Summed up:
(§1)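 Human or mouse 11β-HSD1 inhibition measured in vitro by scintillation proximity assay (SPA). Every isolate was first screened at a single concentration of 10 μM. […] Glycyrrhetinic acid served as the positive control. Other assay conditions follow an earlier report.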
In general terms: Scintillation proximity formats need no separation of bound from free tracer.
Target sequence in this assay (P28845 whole entry, looked up): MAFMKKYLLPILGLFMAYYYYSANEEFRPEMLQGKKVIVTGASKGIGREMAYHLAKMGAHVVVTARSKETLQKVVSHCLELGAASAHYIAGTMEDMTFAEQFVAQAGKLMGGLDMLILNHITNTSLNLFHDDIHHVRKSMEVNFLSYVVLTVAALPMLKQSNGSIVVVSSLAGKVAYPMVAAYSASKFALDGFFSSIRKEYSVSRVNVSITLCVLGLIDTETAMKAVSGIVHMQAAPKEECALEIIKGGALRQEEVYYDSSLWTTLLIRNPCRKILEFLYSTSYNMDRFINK

The target of test [2] is 11-beta-hydroxysteroid dehydrogenase 1 (Mus musculus, UniProt P50172). As to the kind of experiment: Inhibition of mouse microsomal 11beta-HSD1 overexpressed in HEK293 cells using [3H]-cortisone as substrate assessed as formation of [3H]-cortisol using [3H]cortisone by scintillation proximity assay in presence of NADPH.
Test [3] addresses T1, 11-beta-hydroxysteroid dehydrogenase 1. As to the kind of experiment: Inhibition of human microsomal 11beta-HSD1 overexpressed in HEK293 cells using [3H]-cortisone as substrate assessed as formation of [3H]-cortisol using [3H]cortisone by scintillation proximity assay in presence of NADPH.
Target sequence in this assay (P28845 whole entry): as the sequence (P28845 whole entry, looked up) above
The target in test [4] is 11-beta-hydroxysteroid dehydrogenase 1 (Mus musculus) (UniProt P50172). As to the kind of experiment: Inhibition of mouse microsomal 11beta-HSD1 overexpressed in HEK293 cells using [3H]-cortisone as substrate assessed as formation of [3H]-cortisol at 10 uM using [3H]cortisone by scintillation proximity assay in presence of NADPH. Summed up:
as §1

The structures appear in SMILES notation. Some results are limits rather than exact numbers.

Sequence of 11-beta-hydroxysteroid dehydrogenase 1 (Mus musculus) (P50172 whole entry, looked up): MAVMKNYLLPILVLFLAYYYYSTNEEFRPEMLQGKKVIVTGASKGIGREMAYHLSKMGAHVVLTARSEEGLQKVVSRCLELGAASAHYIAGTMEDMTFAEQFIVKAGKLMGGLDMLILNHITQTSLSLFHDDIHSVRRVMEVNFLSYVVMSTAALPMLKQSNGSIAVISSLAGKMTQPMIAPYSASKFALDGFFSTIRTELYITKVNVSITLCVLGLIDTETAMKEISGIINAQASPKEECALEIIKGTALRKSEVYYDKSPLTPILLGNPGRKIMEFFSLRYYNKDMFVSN
Sequence of 11-beta-hydroxysteroid dehydrogenase 1 (Mus musculus, UniProt P50172) (P50172 whole entry): as the sequence (P50172 whole entry, looked up) above

In the case of `CC(=O)O[C@H]1C[C@@]2(C)[C@H](c3ccoc3)C[C@H]3O[C@]32[C@]2(C)C(=O)C(O)=C3C(C)(C)C(=O)C=C[C@]3(C)[C@@H]12`, the inhibition in test [1] is over 50%. The figures for the IC50 result in test [2] (hek293) and in test [3] were “Not Active” and 9900 nM, respectively.

In the case of `C[C@@H]([C@@H]1O[C@@H]1C(O)C(C)(C)O)[C@@H]1CC[C@]2(C)C3=CC[C@H]4C(C)(C)[C@H](O)CC[C@]4(C)[C@H]3CC[C@@]12C` (stereo partly specified), the inhibition in test [4] and in test [1] was over 50% each time. In addition, the IC50 turned out to be 1200 nM in test [2] (read-out: IC50) and 1900 nM in test [3].

Take `C[C@@H](C[C@@H](O)[C@@H]1OC1(C)C)[C@H]1CC[C@@]2(C)C3=CC[C@H]4C(C)(C)[C@@H](O)CC[C@]4(C)[C@H]3CC[C@]12C`: the values for the inhibition in test [4] and in test [1] were over 50% and under 50%, respectively. In test [2] (read-out: IC50), the IC50 is 3800 nM.

On to `C[C@@H](C[C@@H](O)[C@@H]1OC1(C)C)[C@H]1CC[C@@]2(C)C3=CC[C@H]4C(C)(C)C(=O)CC[C@]4(C)[C@H]3CC[C@]12C`, for which the inhibition in test [4] was over 50%; in test [1] it was under 50%. The IC50 in test [2] (read-out: IC50) came to 690 nM.

In the case of `C[C@@H](C[C@@H](O)[C@H](O)C(C)(C)O)[C@@H]1CC[C@]2(C)C3=CC[C@H]4C(C)(C)C(=O)CC[C@]4(C)[C@H]3CC[C@@]12C`, the inhibition is over 50% in test [4] and under 50% in test [1]. The IC50 in test [2] (read-out: IC50) was determined as 880 nM.

Usually inhibition stands for the change of the read-out against control, counted positive when it falls. By IC50 is commonly meant the point on the concentration scale where inhibition reaches its midpoint.

For the origin of these results see ChEMBL document CHEMBL4477167, “Limonoids and Triterpenoids as 11β-HSD1 Inhibitors from Walsura robusta” (J Nat Prod, 2016).
